The test system of assay [1] is Tumor Cell line. Nature of the assay: LC50 was given In vitro as -50% percent growth (PG), measured as concentration of compound required to inhibit disease oriented human tumor cell line panels; Value ranges from 5.25->100. The assay is classed as functional. As to conditions: read-out: LC50 (the source's name). A digest of the protocol:
(§1)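 Human tumor cell line panel tested in vitro. Percent growth (PG) plotted against log drug concentration to give dose-response curves. LC50 is the concentration where PG equals -50%; GI50 and TGI are taken at +50% and 0%. Values are means across the full panel, with values beyond the tested limits (> or <) included in the mean.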

For assay [2], the system named is Tumor Cell line. Description: GI50 was given In vitro as +50% percent growth (PG), measured as concentration of compound required to inhibit disease oriented human tumor cell line panels; Value ranges from 0.32-2. The assay is classed as functional. The method in brief:
(§2)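 Human tumour cell line panel; percent growth plotted against log drug concentration to give dose-response curves. GI50 is the concentration giving PG +50%, and TGI the concentration giving PG 0%. Values are mean inhibitory concentrations over the entire panel. PG values at either limit (> or <) are included in the mean.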

Assay [3] relates to Tumor Cell line. Nature of the assay: TGI was measured In vitro as the ratio of the mean activity for all non-CNS tumor cell lines over the mean activity of the CNS tumor subpanel (eight cell lines). The assay is classed as functional, Homo sapiens. A digest of the protocol:
(§3)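 Ratio of the mean activity (μM) over all non-CNS tumour cell lines (ca. 40-50 lines) to the mean activity (μM) of the CNS subpanel (eight lines). Activity was taken from PG vs log concentration curves: GI50 at PG +50%, TGI at PG 0%.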

In assay [4] the test system is Tumor Cell line. Nature of the assay: GI50 was measured In vitro as the ratio of the mean activity for all non-CNS tumor cell lines over the mean activity of the CNS tumor subpanel (eight cell lines). The assay is classed as functional, Homo sapiens. The method in brief: as §3
For assay [5], the system named is Tumor Cell line. Nature of the assay: GI50 was given In vitro as +50% percent growth (PG), measured as concentration of compound required to inhibit disease oriented human tumor cell line panels; Value ranges from 0.19->100. Format: functional.
For assay [6], the system named is Tumor Cell line. Nature of the assay: LC50 was given In vitro as -50% percent growth (PG), measured as concentration of compound required to inhibit disease oriented human tumor cell line panels; Value ranges from 5.6->100. The assay is classed as functional. As to conditions: read-out: LC50 (the source's name).
Assay [7] deals with Tumor Cell line. Description: TGI was given In vitro as 0% percent growth (PG), measured as concentration of compound required to inhibit disease oriented human tumor cell line panels; Value ranges from 0.65->100. Format: functional.
Assay [8] relates to Tumor Cell line. Description: LC50 was given In vitro as -50% percent growth (PG), measured as concentration of compound required to inhibit disease oriented human tumor cell line panels; Value ranges from 67.61->100. The assay is classed as functional. As to conditions: read-out: LC50 (the source's name). The method in brief:
as §1

The subject of assay [9] is Tumor Cell line. Description: GI50 was given In vitro as +50% percent growth (PG), measured as concentration of compound required to inhibit disease oriented human tumor cell line panels; Value ranges from 0.23-29.5. Format: functional. The method in brief: as §2
The subject of assay [10] is Tumor Cell line. Description: TGI was given In vitro as 0% percent growth (PG), measured as concentration of compound required to inhibit disease oriented human tumor cell line panels. The assay is classed as functional. The method in brief:
as §2

For assay [11], the system named is Tumor Cell line. Nature of the assay: LC50 was given In vitro as -50% percent growth (PG), measured as concentration of compound required to inhibit disease oriented human tumor cell line panels. Format: functional. As to conditions: read-out: LC50 (the source's name). A digest of the protocol: as §1
For assay [12], the system named is Tumor Cell line. Description: GI50 was given In vitro as +50% percent growth (PG), measured as concentration of compound required to inhibit disease oriented human tumor cell line panels. Format: functional. A digest of the protocol: as §2
The test system of assay [13] is Tumor Cell line. Description: GI50 was given In vitro as +50% percent growth (PG), measured as concentration of compound required to inhibit disease oriented human tumor cell line panels; Value ranges from 0.060->100. The assay is classed as functional.
Assay [14] has as its system Tumor Cell line. Description: LC50 was given In vitro as -50% percent growth (PG), measured as concentration of compound required to inhibit disease oriented human tumor cell line panels; Value ranges from 3.02->100. Format: functional. The conditions noted are these: read-out: LC50 (the source's name).
Assay [15] relates to Tumor Cell line. Nature of the assay: TGI was given In vitro as 0% percent growth (PG), measured as concentration of compound required to inhibit disease oriented human tumor cell line panels; Value ranges from 0.68->100. The assay is classed as functional. A digest of the protocol: as §2
Assay [16] has as its system Tumor Cell line. Nature of the assay: GI50 was given In vitro as +50% percent growth (PG), measured as concentration of compound required to inhibit disease oriented human tumor cell line panels; Value ranges from 0.62-2.95. The assay is classed as functional. A digest of the protocol:
as §2

The subject of assay [17] is Tumor Cell line. Description: LC50 was given In vitro as -50% percent growth (PG), measured as concentration of compound required to inhibit disease oriented human tumor cell line panels; Value ranges from 4.09->100. The conditions noted are these: read-out: LC50 (the source's name). The assay is classed as functional. The method in brief:
as §1

Assay [18] relates to Tumor Cell line. Description: TGI was given In vitro as 0% percent growth (PG), measured as concentration of compound required to inhibit disease oriented human tumor cell line panels; Value ranges from 2-5.50. Format: functional. The method in brief: as §2
Assay [19] deals with Tumor Cell line. Nature of the assay: LC50 was measured In vitro as the ratio of the mean activity for all non-CNS tumor cell lines over the mean activity of the CNS tumor subpanel (eight cell lines). The assay is classed as functional, Homo sapiens. The method in brief: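 Same PG dose-response panel. LC50 (μM) is averaged separately over the non-CNS lines (ca. 40-50 lines) and the CNS subpanel (eight lines). The ratio is the non-CNS mean divided by the CNS mean.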

Assay [20] deals with Tumor Cell line. Nature of the assay: TGI was given In vitro as 0% percent growth (PG), measured as concentration of compound required to inhibit disease oriented human tumor cell line panels; Value ranges from 0.06->100. The assay is classed as functional.
The subject of assay [21] is Tumor Cell line. Description: GI50 was given In vitro as +50% percent growth (PG), measured as concentration of compound required to inhibit disease oriented human tumor cell line panels;Value ranges from 0.06->100. Format: functional.
The subject of assay [22] is Tumor Cell line. Nature of the assay: GI50 was given In vitro as +50% percent growth (PG), measured as concentration of compound required to inhibit disease oriented human tumor cell line panels; Value ranges from 0.51-12.88. The assay is classed as functional. The method in brief: as §2
For assay [23], the system named is Tumor Cell line. Description: LC50 was given In vitro as -50% percent growth (PG), measured as concentration of compound required to inhibit disease oriented human tumor cell line panels; Value ranges from 22.91->55. Format: functional. The conditions noted are these: read-out: LC50 (the source's name). The method in brief:
as §1

The term GI50 denotes the concentration that inhibits growth by half. Read a low GI50 as greater sensitivity of the cells. One may read the TGI as the concentration at which net growth stops.

Take `Cc1c2ccncc2c(C)c2c1[nH]c1ccc(OC(C)C)cc12`: in assay [1], the CC50 is above 6.61 µM. The molecule also registered a GI50 in assay [2] of 1320 nM. Also, the TGI ratio in assay [3] came out at 0.9. The GI50 ratio in [4] was found to be 0.78.

With `CC(=O)[O-].CCOc1ccc2[nH]c3c(C)c4cc[n+](C)cc4c(C)c3c2c1`, the GI50 in assay [5] is above 2340 nM. Besides, the CC50 in assay [6] is above 74.1 µM. Also, in [7], the TGI is above 19.5 µM. Further, the TGI ratio in assay [3] came to 7.08. In assay [4], the GI50 ratio came out at 5.92.

Consider `CC(=O)[O-].Cc1c2cc[n+](C)cc2c(C)c2c1[nH]c1ccc(Oc3ccccc3)cc12`, for which the CC50 in [8] was above 97.7 µM. Moreover, the GI50 in assay [9] worked out at 1820 nM. Also, in assay [3], the TGI ratio was 3.06. In assay [4], the GI50 ratio was found to be 3.48.

`CC(=O)[O-].Cc1c2cc[n+](C)cc2c(C)c2c1[nH]c1ccc(OC(C)(C)C)cc12` yielded a concentration for total growth inhibition (TGI) in assay [10] above 100 µM. Further, the CC50 in assay [11] was above 100 µM. In addition, in assay [3], the TGI ratio was 1. The GI50 ratio in assay [4] is 1. For the same molecule, in [12], the GI50 is above 100 µM.

On to `CCOc1ccc2[nH]c3c(C)c4cc[n+](C)cc4c(C)c3c2c1.[I-]`, for which, in [13], the GI50 is above 1170 nM. Besides, the CC50 in [14] was above 55 µM. In [15], the TGI is above 12 µM. Moreover, the TGI ratio in assay [3] came to 9.54. Further, in assay [4], the GI50 ratio is 7.9.

In assay [16], `Cc1c2ccncc2c(C)c2c1[nH]c1ccc(OCC(F)(F)F)cc12` yielded a GI50 of 1580 nM. Also, in [17], the CC50 is above 8.13 µM. The molecule further returned a TGI in [18] of 3.24 µM. Besides, the TGI ratio in [3] was 0.73. In addition, the GI50 ratio in assay [4] was 0.63. Further, the LC50 ratio in [19] stood at 0.74.

In turn, `Cc1c2cc[n+](C)cc2c(C)c2c1[nH]c1ccc(OC(C)C)cc12.[I-]` returned a TGI in assay [20] above 13.2 µM. In addition, the GI50 in assay [21] is above 1620 nM. The CC50 in [1] was above 58.9 µM. In addition, in assay [3], the TGI ratio was found to be 6.49. Besides, the GI50 ratio in assay [4] worked out at 8.35.

For the molecule `Cc1c2cc[n+](C)cc2c(C)c2c1[nH]c1ccc(O)c(OCC(F)(F)F)c12.[I-]`, the GI50 in [22] stood at 2240 nM. The CC50 in assay [23] was above 50.1 µM. Further, the TGI ratio in [3] is 3.89. In addition, in assay [4], the GI50 ratio came out at 5.65. In addition, the LC50 ratio in assay [19] was 1.35.

Turning to `CC(=O)[O-].Cc1c2cc[n+](C)cc2c(C)c2c1[nH]c1ccc(O)cc12` [ELLIPTINIUM ACETATE], in assay [11], the CC50 was above 100 µM. Further, the TGI ratio in assay [3] came to 9.34. Besides, the GI50 ratio in assay [4] was determined as 6.28.

For the origin of these results see ChEMBL document CHEMBL1127554, “Design, synthesis, and study of 9-substituted ellipticine and 2-methylellipticinium analogues as potential CNS-selective antitumor agents” (1994).
